The source made the active and inactive calls. The rule behind the calls is not given here.
Legend:
BT-549 [1] = test: Cytotoxicity against human BT-549 cells assessed as reduction in cell viability after 48 hrs by SRB assay; assay type: functional, cell-based; conditions: BT-549, 48 h
How it was run: (§1)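 Cells exposed to compounds for 48 h; growth inhibition and cytotoxicity read by sulforhodamine B staining. Concentration-response curves fit by four-parameter non-linear regression; IC50 is the concentration giving 50% reduction in cell density versus DMSO vehicle. Cells grown at 37 °C, 5% CO2 (Hs578T in DMEM with 10% FBS and 50 µg/mL gentamicin).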

Hs-578T = test: Cytotoxicity against human Hs-578T cells assessed as reduction in cell viability after 48 hrs by SRB assay; assay type: functional, cell-based; how it was run: as §1
MDA-MB-231 [2] = test: Cytotoxicity against human MDA-MB-231 cells assessed as reduction in cell viability after 48 hrs by SRB assay; assay type: functional, cell-based; conditions: MDA-MB-231, 48 h; how it was run: as §1
[3] = Selectivity index, ratio of IC50 for human MDA-MB-231 cells to IC50 for human BT-549 cells; assay type: functional
[4] = Inhibition of porcine cerebral cortex Na+/K+-ATPase after 15 mins by ADP-Glo reagent based assay; design: species or system Sus scrofa
CAL-51 = test: Cytotoxicity against human CAL-51 cells assessed as reduction in cell viability after 48 hrs by SRB assay; assay type: functional, cell-based; conditions: CAL-51, 48 h; how it was run: as §1
MDA-MB-468 = test: Cytotoxicity against human MDA-MB-468 cells assessed as reduction in cell viability after 48 hrs by SRB assay; assay type: functional, cell-based; conditions: MDA-MB-468, 48 h; how it was run: as §1
MDA-MB-453 = test: Cytotoxicity against human MDA-MB-453 cells assessed as reduction in cell viability after 48 hrs by SRB assay; assay type: functional, cell-based; conditions: MDA-MB-453, 48 h
How it was run: (§2)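 Cells grown at 37 °C in humidified 5% CO2 and exposed to compounds for 48 h. Antiproliferative and cytotoxic effects read by sulforhodamine B staining of cell density. Concentration-response curves fit by four-parameter non-linear regression. IC50 taken as the concentration giving 50% reduction in cell density relative to DMSO vehicle.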

SUM185PE = test: Cytotoxicity against human SUM185PE cells assessed as reduction in cell viability after 48 hrs by SRB assay; assay type: functional, cell-based; how it was run: as §2
HCC1806 = test: Cytotoxicity against human HCC1806 cells assessed as reduction in cell viability after 48 hrs by SRB assay; assay type: functional, cell-based; conditions: HCC1806, 48 h; how it was run: as §1
HCC1937 = test: Cytotoxicity against human HCC1937 cells assessed as reduction in cell viability after 48 hrs by SRB assay; assay type: functional, cell-based; conditions: HCC1937, 48 h; how it was run: as §1
HCC70 = test: Cytotoxicity against human HCC70 cells assessed as reduction in cell viability after 48 hrs by SRB assay; assay type: functional, cell-based; conditions: HCC70, 48 h; how it was run: as §1
BT-549 [5] = test: Induction of intracellular Ca2+ concentration in human BT-549 cells at 150 to 500 nM after 3 hrs by Cal520-AM dye-based fluorescence assay; assay type: functional, cell-based; conditions: dose nM 150-500, time 3.0 hrs
How it was run: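 BT-549 cells on coverslips at 60–80% confluency, loaded with 2.5 µM Cal-520 AM plus 0.2% Pluronic F-127 for 30 min at 37 °C, then washed. Imaged at 20× at T0 and 3 h after 150 or 500 nM compound, multiple fields. Per-cell corrected total fluorescence normalized to T0, versus DMSO; two-way ANOVA with Dunnett's test, n = 102–242 cells.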

[6] = Induction of intracellular Ca2+ concentration in human BT-549 cells at 150 nM after 2 hrs by Cal520-AM dye-based fluorescence assay relative to control; assay type: functional
How it was run: (§3)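 BT-549 and MDA-MB-231 cells in 96-well optical plates at 60–80% confluency, loaded with 2.5 µM Cal-520 AM and 0.2% Pluronic F-127 for 30 min at 37 °C. Same field imaged at 4× at T0 and 2 h after 150 nM compound. Per-cell corrected total fluorescence normalized to T0; two-way ANOVA with Bonferroni test, n = 291–531 cells.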

MDA-MB-231 [7] = test: Induction of intracellular Ca2+ concentration in human MDA-MB-231 cells at 150 nM after 2 hrs by Cal520-AM dye-based fluorescence assay; assay type: functional, cell-based; how it was run: as §3

Row | Structure (SMILES) | IC50 (BT-549 [1]) [nM] | IC50 (Hs-578T) [nM] | IC50 (MDA-MB-231 [2]) [nM] | Ratio IC50 [3] | EC50 [4] [nM] | IC50 (CAL-51) [nM] | IC50 (MDA-MB-468) [nM] | IC50 (MDA-MB-453) [nM] | IC50 (SUM185PE) [nM] | IC50 (HCC1806) [nM] | IC50 (HCC1937) [nM] | IC50 (HCC70) [nM] | Activity (BT-549 [5]) | fold change (FC) [6] | Activity (MDA-MB-231 [7])
1 | C[C@H]1O[C@H]2O[C@@H]3C[C@@H]4CC[C@@H]5[C@H](CC[C@]6(C)[C@@H](C7=CC(=O)OC7)CC[C@]56O)[C@@]4(C=O)C[C@H]3O[C@@]2(O)[C@H](O)[C@@H]1O | 49 | 120 | 630 | 13 | 300 |  |  |  |  |  |  |  |  |  | 
2 | C[C@@H]1C[C@@]2(N=CCS2)[C@]2(O)O[C@@H]3C[C@@]4(C=O)[C@@H](CC[C@@H]5[C@@H]4CC[C@]4(C)[C@@H](C6=CC(=O)OC6)CC[C@]54O)C[C@H]3O[C@@H]2O1 [USCHARIN] | 14.6 | 34 | 102 | 7 | 910 |  |  |  |  |  |  |  |  |  | 
3 | C[C@]12CC[C@H](O[C@@H]3O[C@H](CO)[C@@H](O)[C@H](O)[C@H]3O)C[C@@H]1CC[C@@H]1[C@@H]2CC[C@]2(C)[C@@H](C3=CC(=O)OC3)CC[C@]12O [DESGLUCOUZARIN] | 1800 | 1570 | 10000 | 6 | 1100 |  |  |  |  |  |  |  |  |  | 
4 | C[C@]12CC[C@H](O)C[C@@H]1CC[C@@H]1[C@@H]2CC[C@]2(C)[C@@H](C3=CC(=O)OC3)CC[C@]12O | 3900 | 3600 | > 30000 | >8 | 2100 |  |  |  |  |  |  |  |  |  | 
5 | C[C@H]1O[C@@H](O[C@H]2[C@@H](O)C[C@H](O[C@H]3[C@@H](O)C[C@H](O[C@H]4CC[C@@]5(C)[C@H](CC[C@@H]6[C@@H]5C[C@@H](O)[C@]5(C)[C@@H](C7=CC(=O)OC7)CC[C@]65O)C4)O[C@@H]3C)O[C@@H]2C)C[C@H](O)[C@@H]1O [DIGOXIN] | 51 | 69 | 480 |  |  | 130 | 230 | 230 | 280 | 280 | 550 | 640 |  |  | 
6 | C[C@]12CC[C@H]3[C@@H](CC[C@H]4C[C@@H](O)CC[C@@]43CO)[C@@]1(O)CC[C@@H]2C1=CC(=O)OC1 [COROGLAUCIGENIN] | 2300 | 1800 | 20000 | 9 | 1100 |  |  |  |  |  |  |  |  |  | 
7 | C[C@H]1O[C@@H](O[C@H]2CC[C@@]3(CO)[C@@H](CC[C@@H]4[C@@H]3CC[C@]3(C)[C@@H](C5=CC(=O)OC5)CC[C@]43O)C2)[C@H](O)[C@H](O)[C@@H]1O | 121 | 380 | 1250 | 10 | 500 |  |  |  |  |  |  |  |  |  | 
8 | C[C@H]1O[C@@H](O[C@H]2CC[C@@]3(CO)[C@@H](CC[C@@H]4[C@@H]3CC[C@]3(C)[C@@H](C5=CC(=O)OC5)CC[C@]43O)C2)[C@H](O)[C@H](O)[C@@H]1O[C@@H]1O[C@H](CO)[C@@H](O)[C@H](O)[C@H]1O | 70 | 300 | 980 | 14 | 600 |  |  |  |  |  |  |  |  |  | 
9 | C[C@H]1O[C@@H](O[C@@H]2C[C@@H]3CC[C@@H]4[C@H](CC[C@]5(C)[C@@H](C6=CC(=O)OC6)CC[C@]45O)[C@@]3(C=O)C[C@H]2O)[C@H](O)[C@H](O)[C@@H]1O | 1400 | 3900 | 10000 | 7 | 2500 |  |  |  |  |  |  |  |  |  | 
10 | C[C@@H]1C[C@H](O)[C@]2(O)O[C@@H]3C[C@@]4(C=O)[C@@H](CC[C@@H]5[C@@H]4CC[C@]4(C)[C@@H](C6=CC(=O)OC6)CC[C@]54O)C[C@H]3O[C@@H]2O1 [CALOTROPIN] | 30 | 60 | 440 | 15 | 360 |  |  |  |  |  |  |  | Active | 2 | Active

— ChEMBL document CHEMBL4665698, “Triple-Negative Breast Cancer Cells Exhibit Differential Sensitivity to Cardenolides from Calotropis gigantea” (J Nat Prod, 2020)
